Data on 29 compounds can be found in ChEMBL document CHEMBL1140733, “Comprehensive study of sansalvamide A derivatives and their structure-activity relationships against drug-resistant colon cancer cell lines” (J Med Chem, 2008).

Broadly, the inhibition is how much of the control response was suppressed. Low values mean a response near the control, high ones a response far below the control.

One assay has as its system HCT-116. As to the kind of experiment: Cytotoxicity against multidrug-resistant human HCT116 cells at 1 uM by thymidine incorporation assay. Type of assay: functional. Summed up: (§1)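 HCT-116 cells were grown in IMDM and HCT-15 in RPMI 1640, each with L-glutamine, 10% FBS and penicillin-streptomycin, at 3000 cells/well. Compound was applied at 1 µM in 1% DMSO for 72 h total, with 3H-thymidine added for the final 16 h. Percent growth inhibition versus DMSO controls was scintillation-counted, averaging three wells in each of three assays.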

For another assay, the system named is HCT-15. As to the kind of experiment: Cytotoxicity against multidrug-resistant human HCT15 cells at 1 uM by thymidine incorporation assay. Type of assay: functional. Summed up: as §1
Background: Incorporation of labelled thymidine or its analogues reports DNA synthesis.

Molecules are shown by their SMILES. Square brackets hold non-standard residues; d marks the D form. Peptide text beside a SMILES is read from it. * marks the point of attachment. dNMeF = CN[C@H](Cc1ccccc1)C(=O)O; Cbz = O=C(OCc1ccccc1)*; Bn = c1ccc(C*)cc1

On to `CC(C)C[C@@H]1NC(=O)[C@H](C(C)C)NC(=O)[C@H](CC(C)C)N(C)C(=O)[C@H](CC(C)C)NC(=O)[C@H](Cc2ccccc2)NC1=O` (HELM PEPTIDE1{F.L.[meL].V.L}$PEPTIDE1,PEPTIDE1,1:R1-5:R2$$$V2.0), for which the inhibition at 1 µM in the assay with HCT-116 was 30%; in the assay with HCT-15 it was 57%.
On to `CC(C)C[C@@H]1C(=O)N[C@H](CC(C)C)C(=O)N[C@H](C(C)C)C(=O)N[C@H](CC(C)C)C(=O)N[C@H](Cc2ccccc2)C(=O)N1C` (HELM PEPTIDE1{[dF].[CC(C)C[C@H](C(=O)[*:2])N(C)[*:1]].[dL].[dV].[dL]}$PEPTIDE1,PEPTIDE1,1:R1-5:R2$$$V2.0), for which the inhibition at 1 µM in the assay on HCT-116 was 42%; in the assay with HCT-15, 28%.
As for `CC(C)C[C@@H]1NC(=O)[C@@H](Cc2ccccc2)NC(=O)[C@@H](CC(C)C)NC(=O)[C@@H](C(C)C)NC(=O)[C@H](CCCCNC(=O)OCc2ccccc2)NC1=O` (cyclo(K(Cbz)[dV][dL][dF]L)), the inhibition at 1 µM in the assay on HCT-116 was found to be 22%; in the assay on HCT-15, 13%.
Regarding `CC(C)C[C@@H]1NC(=O)[C@@H](C(C)C)N(C)C(=O)[C@H](CC(C)C)NC(=O)[C@@H](CC(C)C)NC(=O)[C@H](Cc2ccccc2)NC1=O` (HELM PEPTIDE1{F.[dL].L.[CC(C)[C@H](C(=O)[*:2])N(C)[*:1]].L}$PEPTIDE1,PEPTIDE1,1:R1-5:R2$$$V2.0), the inhibition at 1 µM amounted to 38% in the assay with HCT-116 and 14% with HCT-15.
For `CC[C@H]1NC(=O)[C@H](C(C)C)NC(=O)[C@H](C(C)C)NC(=O)[C@H](Cc2ccccc2)NC(=O)[C@H](C(C)C)NC1=O` (HELM PEPTIDE1{F.V.V.[CC[C@@H](N[*:1])C(=O)[*:2]].V}$PEPTIDE1,PEPTIDE1,1:R1-5:R2$$$V2.0) the same measures were 16% and 2%.
For `CC(C)C[C@@H]1NC(=O)[C@H](C)NC(=O)[C@H](CC(C)C)NC(=O)[C@H](CC(C)C)NC(=O)[C@H](Cc2ccccc2)NC1=O` (HELM PEPTIDE1{A.L.F.L.L}$PEPTIDE1,PEPTIDE1,1:R1-5:R2$$$V2.0), in that order: 23% and 40%.
For `CC(C)C[C@@H]1NC(=O)[C@H](Cc2ccccc2)NC(=O)[C@H](CC(C)C)NC(=O)[C@@H](CO)NC(=O)[C@H](CC(C)C)NC1=O` (HELM PEPTIDE1{F.L.L.[dS].L}$PEPTIDE1,PEPTIDE1,1:R1-5:R2$$$V2.0) the same measures were 0% and 11%.
Regarding `CC(C)C[C@@H]1NC(=O)[C@H](Cc2ccccc2)NC(=O)[C@H](CC(C)C)NC(=O)[C@@H](Cc2ccccc2)NC(=O)[C@H](CC(C)C)NC1=O` (HELM PEPTIDE1{F.L.L.[dF].L}$PEPTIDE1,PEPTIDE1,1:R1-5:R2$$$V2.0), the inhibition at 1 µM in the assay with HCT-116 and in the assay with HCT-15 was 11% throughout.
In the case of `CC(C)C[C@@H]1NC(=O)[C@H](Cc2ccccc2)NC(=O)[C@H](CC(C)C)NC(=O)[C@H](C(C)C)N(C)C(=O)[C@H](CC(C)C)NC1=O` (HELM PEPTIDE1{F.L.L.[meV].L}$PEPTIDE1,PEPTIDE1,1:R1-5:R2$$$V2.0), the inhibition at 1 µM with HCT-116 came to 6%; in the assay on HCT-15, 23%.
Turning to `CC(C)C[C@@H]1NC(=O)[C@@H](C(C)C)NC(=O)[C@H](CC(C)C)NC(=O)[C@H](CC(C)C)N(C)C(=O)[C@H](Cc2ccccc2)NC1=O` (HELM PEPTIDE1{F.[meL].L.[dV].L}$PEPTIDE1,PEPTIDE1,1:R1-5:R2$$$V2.0), the results for the inhibition at 1 µM in the assay with HCT-116 and in the assay on HCT-15 were 38% and 19%, respectively.
For `CC(C)C[C@@H]1NC(=O)[C@@H](Cc2ccccc2)NC(=O)[C@H](C(C)C)NC(=O)[C@@H](CC(C)C)NC(=O)[C@@H](CC(C)C)NC1=O` (HELM PEPTIDE1{L.[dL].[dL].V.[dF]}$PEPTIDE1,PEPTIDE1,1:R1-5:R2$$$V2.0) the same measures were 32% and 0%.
For `CC(C)C[C@H]1NC(=O)[C@@H](Cc2ccccc2)NC(=O)[C@@H](CC(C)C)NC(=O)[C@@H](C(C)C)N(C)C(=O)[C@@H](CC(C)C)NC1=O` (HELM PEPTIDE1{[dF].[dL].[dL].[CC(C)[C@H](C(=O)[*:2])N(C)[*:1]].[dL]}$PEPTIDE1,PEPTIDE1,1:R1-5:R2$$$V2.0), in that order: 18% and 31%.
Take `CC(C)C[C@@H]1NC(=O)[C@H](Cc2ccccc2)NC(=O)[C@H](CC(C)C)NC(=O)[C@@H](C(C)C)N(C)C(=O)[C@H](CC(C)C)NC1=O` (HELM PEPTIDE1{F.L.L.[CC(C)[C@H](C(=O)[*:2])N(C)[*:1]].L}$PEPTIDE1,PEPTIDE1,1:R1-5:R2$$$V2.0): the values for the inhibition at 1 µM in the assay on HCT-116 and in the assay with HCT-15 were 19% and 21%, respectively.
As to `CC(C)C[C@@H]1NC(=O)[C@H](Cc2ccccc2)NC(=O)[C@@H](Cc2ccccc2)N(C)C(=O)[C@H](C(C)C)NC(=O)[C@H](CCCCNC(=O)OCc2ccccc2)NC1=O` (cyclo(FLK(Cbz)V[dNMeF])), the inhibition at 1 µM in the assay on HCT-116 worked out at 38%; in the assay on HCT-15 it was 14%.
For `CC(C)C[C@@H]1NC(=O)[C@H](C(C)C)N(C)C(=O)[C@H](CC(C)C)NC(=O)[C@H](CC(C)C)N(C)C(=O)[C@H](Cc2ccccc2)NC1=O` (HELM PEPTIDE1{F.[meL].L.[meV].L}$PEPTIDE1,PEPTIDE1,1:R1-5:R2$$$V2.0) the same measures were 18% and 15%.
For `CC(C)C[C@@H]1NC(=O)[C@H](Cc2ccccc2)NC(=O)[C@H](CC(C)C)NC(=O)[C@@H](C(C)C)NC(=O)[C@H](CCCCN)NC1=O` (HELM PEPTIDE1{F.L.K.[dV].L}$PEPTIDE1,PEPTIDE1,1:R1-5:R2$$$V2.0) the same measures were 11% and 18%.
For `CC(C)C[C@@H]1NC(=O)[C@H](Cc2ccccc2)NC(=O)[C@@H](CC(C)C)N(C)C(=O)[C@@H](C(C)C)N(C)C(=O)[C@H](CC(C)C)NC1=O` (HELM PEPTIDE1{F.L.L.[CC(C)[C@H](C(=O)[*:2])N(C)[*:1]].[CC(C)C[C@H](C(=O)[*:2])N(C)[*:1]]}$PEPTIDE1,PEPTIDE1,1:R1-5:R2$$$V2.0), in that order: 30% and 7%.
`CC(C)[C@@H]1NC(=O)[C@H](CC2CCCCC2)NC(=O)[C@H](CO)NC(=O)[C@H](Cc2ccccc2)NC(=O)[C@@H](Cc2ccccc2)N(C)C1=O` (HELM PEPTIDE1{[Cha].V.[CN([C@H](Cc1ccccc1)C(=O)[*:2])[*:1]].F.S}$PEPTIDE1,PEPTIDE1,1:R1-5:R2$$$V2.0): the inhibition at 1 µM turned out to be 34% in the assay with HCT-116 and 20% in the assay with HCT-15.
For `CC(C)[C@@H]1NC(=O)[C@H](Cc2ccccc2)NC(=O)[C@H](C(C)C)NC(=O)[C@@H](CO)NC(=O)[C@H](C(C)C)NC1=O` (HELM PEPTIDE1{F.V.V.[dS].V}$PEPTIDE1,PEPTIDE1,1:R1-5:R2$$$V2.0), in that order: 18% and 13%.
For `CC(C)C[C@@H]1NC(=O)[C@H](CC(C)C)NC(=O)[C@@H](Cc2c[nH]c3ccccc23)NC(=O)[C@H](CC(C)C)NC(=O)[C@H](C(C)C)NC1=O` (HELM PEPTIDE1{L.L.V.L.[dW]}$PEPTIDE1,PEPTIDE1,1:R1-5:R2$$$V2.0), in that order: 2% and 9%.
For `CC(C)[C@@H]1NC(=O)[C@H](Cc2ccccc2)NC(=O)[C@@H](COCc2ccccc2)NC(=O)[C@H](C(C)C)NC(=O)[C@H](C(C)C)NC1=O` (cyclo(FVVV[dS](Bn))) the same measures were 25% and 30%.
For the compound `CC(C)C[C@@H]1NC(=O)[C@H](CC(C)C)NC(=O)[C@@H](Cc2ccccc2)NC(=O)[C@@H](CC(C)C)NC(=O)[C@@H](C(C)C)NC1=O` (HELM PEPTIDE1{L.L.[dV].[dL].[dF]}$PEPTIDE1,PEPTIDE1,1:R1-5:R2$$$V2.0), the inhibition at 1 µM in the assay on HCT-116 stood at 44%; with HCT-15 it was 35%.
For `CC[C@@H]1NC(=O)[C@H](CC(C)C)NC(=O)[C@H](CC(C)C)NC(=O)[C@H](Cc2ccccc2)NC(=O)[C@H](CC(C)C)NC1=O` (HELM PEPTIDE1{[Abu].L.F.L.L}$PEPTIDE1,PEPTIDE1,1:R1-5:R2$$$V2.0) the same measures were 1% and 8%.
For `CC[C@@H]1NC(=O)[C@H](CC(C)C)NC(=O)[C@H](CC(C)C)NC(=O)[C@H](Cc2ccccc2)NC(=O)[C@@H](CC(C)C)NC1=O` (HELM PEPTIDE1{[Abu].[dL].F.L.L}$PEPTIDE1,PEPTIDE1,1:R1-5:R2$$$V2.0) the same measures were 13% and 8%.
For `CC(C)C[C@@H]1NC(=O)[C@H](Cc2ccccc2)NC(=O)[C@@H](Cc2ccccc2)NC(=O)[C@H](C(C)C)NC(=O)[C@H](CC(C)C)NC1=O`, in that order: 35% and 14%.
Consider `CC(C)[C@@H]1NC(=O)[C@H](Cc2ccccc2)NC(=O)[C@H](C(C)C)NC(=O)[C@@H](COCc2ccccc2)NC(=O)[C@H](C(C)C)NC1=O` (cyclo(FVV[dS](Bn)V)), for which the inhibition at 1 µM in the assay on HCT-116 turned out to be 17%; with HCT-15, 14%.
Regarding `CC(C)C[C@@H]1C(=O)N[C@H](CC(C)C)C(=O)N(C)[C@H](C(C)C)C(=O)N[C@H](CC(C)C)C(=O)N[C@H](Cc2ccccc2)C(=O)N1C` (HELM PEPTIDE1{[dF].[CC(C)C[C@H](C(=O)[*:2])N(C)[*:1]].[dL].[CC(C)[C@H](C(=O)[*:2])N(C)[*:1]].[dL]}$PEPTIDE1,PEPTIDE1,1:R1-5:R2$$$V2.0), the inhibition at 1 µM with HCT-116 is 43%; in the assay on HCT-15 it was 48%.
Take `CC(C)C[C@@H]1NC(=O)[C@H](Cc2ccccc2)NC(=O)[C@H](CC(C)C)NC(=O)[C@@H](C(C)C)NC(=O)[C@H](CCCCNC(=O)OCc2ccccc2)NC1=O` (cyclo(FLK(Cbz)[dV]L)): the inhibition at 1 µM with HCT-116 was determined as 16%; in the assay on HCT-15 it was 3%.
For `CC(C)C[C@@H]1NC(=O)[C@H](C(C)C)NC(=O)[C@H](CC(C)C)NC(=O)[C@@H](CC(C)C)NC(=O)[C@H](Cc2ccccc2)NC1=O` (HELM PEPTIDE1{F.[dL].L.V.L}$PEPTIDE1,PEPTIDE1,1:R1-5:R2$$$V2.0) the same measures were 45% and 10%.
